In ChEMBL document CHEMBL3856250, “Discovery of 6-Fluoro-5-(R)-(3-(S)-(8-fluoro-1-methyl-2,4-dioxo-1,2-dihydroquinazolin-3(4H)-yl)-2-methylphenyl)-2-(S)-(2-hydroxypropan-2-yl)-2,3,4,9-tetrahydro-1H-carbazole-8-carboxamide (BMS-986142): A Reversible Inhibitor of Bruton's Tyrosine Kinase (BTK) Conformationally Constrained by Two …” (J Med Chem, 2016):
The source made the active and inactive calls. The rule behind the calls is not given here.

Assays:
[1] = species on record: Homo sapiens; assay: Selectivity ratio of IC50 for JAK2 (unknown origin) to IC50 for full length recombinant human His-tagged BTK expressed in baculovirus
[2] = target: T1, Tyrosine-protein kinase BTK (Homo sapiens, UniProt Q06187); assay: Inhibition of BTK in human Ramos-B cells assessed as suppression of BCR/anti-IgM-stimulated Ca2+ flux after 1 hr incubation in dark by FLIPR1 assay
[3] = target: T1, Tyrosine-protein kinase BTK
[4] = AUC in mouse at 10 mg/kg; assay type: ADME, organism-based; conditions: in vivo
[5] = Cmax in mouse at 10 mg/kg, iv or po; assay type: ADME, organism-based; conditions: in vivo
[6] = Drug metabolism in mouse assessed as metabolite 13c formation at 10 mg/kg, iv or po; assay type: ADME, organism-based; conditions: in vivo
[7] = Clearance in mouse at 10 mg/kg, iv or po; assay type: ADME, organism-based; conditions: in vivo
[8] = target: T1, Tyrosine-protein kinase BTK; assay: Inhibition of BTK in human whole blood assessed as suppression of BCR/anti-IgM/IgG-stimulated CD69 surface expression after 18 hrs with agitation by FITC-staining based FACS analysis; assay type: tissue-based
[9] = AUC in mouse at 5 mg/kg; assay type: ADME, organism-based; conditions: in vivo
[10] = Cmax in mouse at 5 mg/kg; assay type: ADME, organism-based; design: dose 5 mg/kg; conditions: in vivo
[11] = Protein binding in human serum; assay type: ADME; conditions: read-out: PPB (converted)
[12] = Stability of the compound in methanol at 37 degC assessed as kinetic half life; assay type: physicochemical
[13] = Stability of the compound in methanol at 37 degC after 3 days; assay type: physicochemical; conditions: 72 h
[14] = Drug metabolism in dog plasma assessed as compound-6 formation after 4 hrs by HPLC analysis; assay type: ADME, cell-free, Canis lupus familiaris
Summary of the method: (§1)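 Atropisomer distribution was followed in plasma from multiple species incubated at 37 °C over 4 h.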

[15] = Drug level in human plasma treated with 4-(3-(S)-(8-Fluoro-1-methyl-2,4-dioxo-1,2-dihydroquinazolin-3(4H)-yl)-2-methylphenyl)7-(2-hydroxypropan-2-yl)-9H-carbazole-1-carboxamide after 4 hrs by HPLC analysis; assay type: ADME; summary of the method: as §1
[16] = Drug level in cynomolgus monkey plasma treated with 4-(3-(S)-(8-Fluoro-1-methyl-2,4-dioxo-1,2-dihydroquinazolin-3(4H)-yl)-2-methylphenyl)7-(2-hydroxypropan-2-yl)-9H-carbazole-1-carboxamide after 4 hrs by HPLC analysis; assay type: ADME, Macaca fascicularis; summary of the method: as §1
[17] = Drug metabolism in mouse plasma assessed as compound-6 formation after 4 hrs by HPLC analysis; assay type: ADME, cell-free; summary of the method: as §1
[18] = Drug level in rat plasma treated with 4-(3-(S)-(8-Fluoro-1-methyl-2,4-dioxo-1,2-dihydroquinazolin-3(4H)-yl)-2-methylphenyl)7-(2-hydroxypropan-2-yl)-9H-carbazole-1-carboxamide after 1 hr by HPLC analysis; assay type: ADME; summary of the method: as §1
[19] = Drug metabolism in rat plasma assessed as compound-6 formation after 4 hrs by HPLC analysis; assay type: ADME, cell-free; summary of the method: as §1
[20] = Drug level in mouse treated with 3-Chloro-4-(R)-(3-(S)-(8-fluoro-1-methyl-2,4-dioxo-1,2-dihydroquinazolin-3(4H)-yl)-2-methylphenyl)-7-(2-hydroxypropan-2-yl)-9H-carbazole-1-carboxamide assessed as compound formation; assay type: ADME; conditions: in vivo
[21] = Drug level in rat treated with 3-Chloro-4-(R)-(3-(S)-(8-fluoro-1-methyl-2,4-dioxo-1,2-dihydroquinazolin-3(4H)-yl)-2-methylphenyl)-7-(2-hydroxypropan-2-yl)-9H-carbazole-1-carboxamide assessed as compound formation; assay type: ADME; conditions: in vivo
[22] = Drug level in dog treated with 3-Chloro-4-(R)-(3-(S)-(8-fluoro-1-methyl-2,4-dioxo-1,2-dihydroquinazolin-3(4H)-yl)-2-methylphenyl)-7-(2-hydroxypropan-2-yl)-9H-carbazole-1-carboxamide assessed as compound formation; assay type: ADME, Canis lupus familiaris; conditions: in vivo
[23] = Stability of the compound in methanol at 37 degC after 5 days; assay type: physicochemical; conditions: 120 h
[24] = Stability in plasma (unknown origin) at 37 degC after 5 days; assay type: ADME, cell-free; conditions: 120 h
[25] = test system: Mus musculus; assay: Anti-autoimmune activity in lupus prone NZB/WF1 mouse model assessed as reduction in immune complex deposits at 10 mg/kg, po administered qd for 16 weeks; assay type: functional, organism-based
[26] = test system: Mus musculus; assay: Anti-autoimmune activity in lupus prone NZB/WF1 mouse model assessed as protection against inflammatory infiltration at 10 mg/kg, po administered qd for 16 weeks; assay type: functional, organism-based
[27] = test system: Mus musculus; assay: Anti-autoimmune activity in lupus prone NZB/WF1 mouse model assessed as protection against glomerular nephritis at 10 mg/kg, po administered qd for 16 weeks; assay type: functional, organism-based
[28] = test system: Mus musculus; assay: Anti-autoimmune activity in lupus prone NZB/WF1 mouse model assessed as protection against tubulo-interstitial nephritis at 10 mg/kg, po administered qd for 16 weeks; assay type: functional, organism-based
[29] = test system: Mus musculus; assay: Anti-autoimmune activity in lupus prone NZB/WF1 mouse model assessed as protection against glomerular nephritis at 30 mg/kg, po administered qd for 16 weeks; assay type: functional, organism-based
Summary of the method: (§2)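 Female NZB/WF1 mice, 24 weeks old, were randomized (n = 12 per group) after baseline body weight, proteinuria and serum dsDNA titers were measured. They were dosed by oral gavage once daily for 16 weeks in 80:20 PEG400/water vehicle, with prednisolone 10 mg/kg as the comparator arm. Health was monitored routinely, and weight, proteinuria and anti-dsDNA titers were measured every 3 weeks.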

[30] = species on record: Homo sapiens; assay: Inhibition of Ca2+ channel (unknown origin) at 10 uM by patch clamp assay
[31] = test system: Mus musculus; assay: Anti-autoimmune activity in lupus prone NZB/WF1 mouse model assessed as protection against tubulo-interstitial nephritis at 30 mg/kg, po administered qd for 16 weeks; assay type: functional, organism-based; summary of the method: as §2
[32] = test system: Mus musculus; assay: Antiathritis activity in anticollagen antibody-induced arthritis BALB/c mouse model assessed as reduction in LPS-induced inflammation in right hind paws at 5 and 20 mg/kg, po qd followed by LPS addition on day 3 measured after 11 days relative to control; assay type: functional, organism-based
[33] = test system: Mus musculus; assay: Anti-autoimmune activity in lupus prone NZB/WF1 mouse model assessed as reduction in immune complex deposits at 30 mg/kg, po administered qd for 16 weeks; assay type: functional, organism-based; summary of the method: as §2
[34] = test system: Mus musculus; assay: Antiathritis activity in anticollagen antibody-induced arthritis BALB/c mouse model assessed as reduction in LPS-induced bone resorption in right hind paws at 5 and 20 mg/kg, po qd followed by LPS addition on day 3 measured after 11 days relative to control; assay type: functional, organism-based
[35] = test system: Mus musculus; assay: Anti-autoimmune activity in lupus prone NZB/WF1 mouse model assessed as protection against inflammatory infiltration at 30 mg/kg, po administered qd for 16 weeks; assay type: functional, organism-based; summary of the method: as §2
[36] = test system: Mus musculus; assay: Anti-autoimmune activity in lupus prone NZB/WF1 mouse model assessed as inhibition of increase in severe proteinuria at 30 mg/kg, po administered qd for 16 weeks; assay type: functional, organism-based; summary of the method: as §2
[37] = test system: Mus musculus; assay: Anti-autoimmune activity in lupus prone NZB/WF1 mouse model assessed as protection from disease-related death at 30 mg/kg, po administered qd for 16 weeks; assay type: functional, organism-based; summary of the method: as §2
[38] = species on record: Homo sapiens; assay: Inhibition of Na+ channel (unknown origin) at 10 uM at 1 Hz by patch clamp assay
[39] = species on record: Homo sapiens; assay: Inhibition of Na+ channel (unknown origin) at 10 uM at 4 Hz by patch clamp assay

T1 sequence (Q06187 whole entry): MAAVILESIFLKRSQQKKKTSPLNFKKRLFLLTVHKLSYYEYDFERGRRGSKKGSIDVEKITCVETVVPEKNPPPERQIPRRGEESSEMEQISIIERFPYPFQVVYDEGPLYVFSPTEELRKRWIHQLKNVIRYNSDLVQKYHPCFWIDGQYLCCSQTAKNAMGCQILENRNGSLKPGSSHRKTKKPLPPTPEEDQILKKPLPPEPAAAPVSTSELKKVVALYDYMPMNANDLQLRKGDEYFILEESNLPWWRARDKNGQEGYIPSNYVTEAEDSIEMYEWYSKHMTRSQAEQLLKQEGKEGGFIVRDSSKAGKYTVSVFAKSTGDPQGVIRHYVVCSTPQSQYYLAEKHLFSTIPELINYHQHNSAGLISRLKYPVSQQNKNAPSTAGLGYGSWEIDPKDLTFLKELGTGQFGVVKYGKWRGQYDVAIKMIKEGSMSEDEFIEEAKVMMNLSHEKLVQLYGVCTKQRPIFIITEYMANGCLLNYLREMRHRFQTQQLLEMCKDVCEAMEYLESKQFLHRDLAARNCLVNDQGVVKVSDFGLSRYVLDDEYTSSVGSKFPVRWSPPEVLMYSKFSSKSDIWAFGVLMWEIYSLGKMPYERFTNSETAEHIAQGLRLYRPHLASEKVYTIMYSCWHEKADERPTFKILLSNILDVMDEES

Structure (SMILES) | Ratio IC50 [1] | IC50 [2] [nM] | IC50 [3] [nM] | AUC [4] [µM·h] | Cmax [5] [µM] | IC50 [8] [nM] | other results
Cc1c(-c2ccc(C(N)=O)c3[nH]c4c(c23)CC[C@@H](C(C)(C)O)C4)cccc1-n1c(=O)c2cccc(F)c2n(C)c1=O | 180 | 190 | 11 | – | – | – | –
Cc1c(-c2c(F)cc(C(N)=O)c3[nH]c4cc(C(C)(C)O)ccc4c23)cccc1-n1c(=O)c2cccc(F)c2n(C)c1=O | – | – | – | 28 | 5.5 | – | Drug metabolism [6]: Metabolite_Detected
Cc1c(-c2c(Cl)cc(C(N)=O)c3[nH]c4c(c23)CC[C@H](C(C)(C)O)C4)cccc1-n1c(=O)c2cccc(F)c2n(C)c1=O | – | – | – | 25 | 4.5 | – | CL [7]: 15%
Cc1c(-c2c(C#N)cc(C(N)=O)c3[nH]c4cc(C(C)(C)O)ccc4c23)cccc1-n1c(=O)c2cccc(F)c2n(C)c1=O | 7100 | 6 | – | 0.31 | 0.12 | 120 | –
Cc1c(-c2ccc(C(N)=O)c3[nH]c4cc(C(C)(C)O)ccc4c23)cccc1-n1c(=O)c2cccc(F)c2n(C)c1=O | – | – | – | – | – | – | AUC [9]: 25 µM·h; Cmax [10]: 2.2 µM; fraction unbound [11]: < 0.01; half-life [12]: 1.15 h; Stability [13]: Stable; Drug metabolism [14]: Metabolite_Notdetected; Drug uptake [15]: Active; Drug uptake [16]: Active; Drug metabolism [17]: Metabolite_Notdetected; Drug uptake [18]: Active; Drug metabolism [19]: Metabolite_Notdetected
Cc1c(-c2ccc(C(N)=O)c3[nH]c4cc(C(C)(C)O)ccc4c23)cccc1-n1cnc2ccccc2c1=O | – | – | – | 80 | – | – | –
Cc1cc(C(N)=O)c2[nH]c3cc(C(C)(C)O)ccc3c2c1-c1cccc(-n2c(=O)c3cccc(F)c3n(C)c2=O)c1C | – | 17 | 0.65 | 48 | 6.3 | 240 | –
Cc1c(-c2c(Cl)cc(C(N)=O)c3[nH]c4cc(C(C)(C)O)ccc4c23)cccc1-n1c(=O)[nH]c2c(F)cccc2c1=O | – | – | 1.6 | – | – | – | Drug metabolism [20]: Metabolite_Detected; Drug metabolism [21]: Metabolite_Detected; Drug metabolism [22]: Metabolite_Detected
Cc1c(-c2c(Cl)cc(C(N)=O)c3[nH]c4cc(C(C)(C)O)ccc4c23)cccc1-n1c(=O)c2cccc(F)c2n(C)c1=O | – | – | – | 41 | 4.7 | – | Stability [23]: Stable; Stability [24]: Stable
Cc1c(-c2ccc(C(N)=O)c3[nH]c4cc(C(C)(C)O)ccc4c23)cccc1-n1c(=O)c2ccccc2n(C)c1=O | – | – | 2.6 | – | – | 460 | Stability [13]: Stable
Cc1c(-c2c(F)cc(C(N)=O)c3[nH]c4c(c23)CC[C@@H](C(C)(C)O)C4)cccc1-n1c(=O)c2cccc(F)c2n(C)c1=O | 910 | 36 | – | – | – | 150 | –
Cc1c(-c2ccc(C(N)=O)c3[nH]c4c(c23)CC[C@H](C(C)(C)O)C4)cccc1-n1c(=O)c2cccc(F)c2n(C)c1=O | 740 | 63 | 2.7 | 16 | 3.6 | 380 | –
C[C@]12C=CC(=O)C=C1CC[C@@H]1[C@@H]2[C@@H](O)C[C@@]2(C)[C@H]1CC[C@]2(O)C(=O)CO | – | – | – | – | – | – | Activity [25]: Active; Activity [26]: Active; Activity [27]: Active; Activity [28]: Active
Cc1c(-c2c(F)cc(C(N)=O)c3[nH]c4c(c23)CC[C@H](C(C)(C)O)C4)cccc1-n1c(=O)c2cccc(F)c2n(C)c1=O (atropisomer R) | > 10000 | – | – | – | – | – | Activity [29]: Active; inhibition [30]: 40%; Activity [31]: Active; Activity [32]: Active; Activity [33]: Active; Activity [34]: Active; Activity [35]: Active; inhibition [36]: Active; Activity [37]: Active; inhibition [38]: 10%; inhibition [39]: 13%
Cc1c(-c2c(F)cc(C(N)=O)c3[nH]c4c(c23)CC[C@H](C(C)(C)O)C4)cccc1-n1c(=O)c2cccc(F)c2n(C)c1=O [BMS-986142] | – | 750 | 25 | – | – | – | –
